Laboratory results: ChEMBL document CHEMBL1148959, “Annoglabayin, a novel dimeric kaurane diterpenoid, and apoptosis in Hep G2 cells of annomontacin from the fruits of Annona glabra” (2004)

Assays:
Format in all cases: functional
HepG2 [1] = test: Effect on morphology in human HepG2 cells assessed as low cellular shape change at 100 uM after 3 hrs by FACS
Outline: (§1)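 Hep G2 cells in DMEM/10% FCS were treated with or without 100 µM for 3, 6, 9 or 24 h, then trypsinized. Forward scatter (size) and side scatter (granularity) were read by flow cytometry. Normal versus low shape change was expressed as a percentage after gating out cellular debris. At least three runs; a representative run is shown.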

HepG2 [2] = test: Induction of early apoptosis in human HepG2 cells assessed as number of cells with decreased mitochondrial transmembrane potential at 100 uM after 24 hrs using rhodamine 123 staining by FACS
Outline: (§2)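 Hep G2 cells seeded 5 × 105 per 60 mm dish 48 h ahead in DMEM with 10% FCS, penicillin, streptomycin and amphotericin B. Compound diluted into medium from a 200 mM DMSO stock and applied for 3, 6, 9 or 24 h; untreated cells as control. Medium then replaced with 5 µM rhodamine 123 for 30 min in the dark. Cells trypsinized and mean rhodamine 123 fluorescence read by flow cytometry. Run at least three times, with a representative experiment shown.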

HepG2 [3] = test: Effect on morphology in human HepG2 cells assessed as low cellular shape change at 100 uM after 9 hrs by FACS; outline: as §1
HepG2 [4] = test: Induction of apoptosis in human HepG2 cells assessed as cellular membrane damage at 100 uM after 3 hrs using propidium iodide staining by FACS
Outline: (§3)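 Treated or untreated for 3, 6, 9 or 24 h at 100 µM, Hep G2 cells were trypsinized and stained 10 min with 5 µg/mL PI. Argon laser excitation at 488 nm, emission >580 nm, ≥10 000 cells counted. Cells were classed as intact or membrane-damaged after gating out debris. At least three runs; a representative run is shown.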

HepG2 [5] = test: Induction of early apoptosis in human HepG2 cells assessed as number of cells with decreased mitochondrial transmembrane potential at 100 uM after 3 hrs using rhodamine 123 staining by FACS; outline: as §2
HepG2 [6] = test: Cell cycle arrest in human HepG2 cells assessed as accumulation at G1 phase at 25 uM after 24 hrs using propidium iodide staining by FACS
Outline: (§4)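 Hep G2 cells seeded at 5 × 10^5 per 60 mm dish 48 h ahead in DMEM with 10% FCS and antibiotics. Exposed 24 h; compound from DMSO stock diluted in medium. Adherent and floating cells pooled, fixed in PBS-MeOH (1:2) at 4 °C ≥18 h, then stained 30 min at room temperature in the dark with 50 µg/mL PI plus 50 µg/mL RNaseA. Flow cytometry at 488 nm excitation, emission >580 nm, doublets gated out; subG1 taken as the subdiploid fraction.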

HepG2 [7] = test: Induction of apoptosis in human HepG2 cells assessed as cellular membrane damage at 100 uM after 6 hrs using propidium iodide staining by FACS; outline: as §3
HepG2 [8] = test: Cell cycle arrest in human HepG2 cells assessed as accumulation at G2M phase at 100 uM after 24 hrs using propidium iodide staining by FACS; outline: as §4
HepG2 [9] = test: Induction of apoptosis in human HepG2 cells assessed as cellular membrane damage at 100 uM after 24 hrs using propidium iodide staining by FACS; outline: as §3
HepG2 [10] = test: Cell cycle arrest in human HepG2 cells assessed as accumulation at S phase at 25 uM after 24 hrs using propidium iodide staining by FACS; outline: as §4
HepG2 [11] = test: Induction of early apoptosis in human HepG2 cells assessed as number of cells with decreased mitochondrial transmembrane potential at 100 uM after 6 hrs using rhodamine 123 staining by FACS; outline: as §2
HepG2 [12] = test: Cell cycle arrest in human HepG2 cells assessed as accumulation at S phase at 100 uM after 24 hrs using propidium iodide staining by FACS; outline: as §4
HepG2 [13] = test: Cell cycle arrest in human HepG2 cells assessed as accumulation at G1 phase at 75 uM after 24 hrs using propidium iodide staining by FACS; outline: as §4
HepG2 [14] = test: Cell cycle arrest in human HepG2 cells assessed as accumulation at G1 phase at 100 uM after 24 hrs using propidium iodide staining by FACS; outline: as §4
HepG2 [15] = test: Effect on morphology in human HepG2 cells assessed as low cellular shape change at 100 uM after 6 hrs by FACS; outline: as §1
HepG2 [16] = test: Cell cycle arrest in human HepG2 cells assessed as accumulation at S phase at 50 uM after 24 hrs using propidium iodide staining by FACS; outline: as §4
HepG2 [17] = test: Cell cycle arrest in human HepG2 cells assessed as accumulation at subG1 phase at 75 uM after 24 hrs using propidium iodide staining by FACS; outline: as §4
HepG2 [18] = test: Cell cycle arrest in human HepG2 cells assessed as accumulation at subG1 phase at 50 uM after 24 hrs using propidium iodide staining by FACS; outline: as §4
HepG2 [19] = test: Cell cycle arrest in human HepG2 cells assessed as accumulation at G2M phase at 75 uM after 24 hrs using propidium iodide staining by FACS; outline: as §4
HepG2 [20] = test: Cell cycle arrest in human HepG2 cells assessed as accumulation at G2M phase at 25 uM after 24 hrs using propidium iodide staining by FACS; outline: as §4
HepG2 [21] = test: Induction of apoptosis in human HepG2 cells assessed as cellular membrane damage at 100 uM after 9 hrs using propidium iodide staining by FACS; outline: as §3
HepG2 [22] = test: Induction of early apoptosis in human HepG2 cells assessed as number of cells with decreased mitochondrial transmembrane potential at 100 uM after 9 hrs using rhodamine 123 staining by FACS; outline: as §2
HepG2 [23] = test: Cell cycle arrest in human HepG2 cells assessed as accumulation at G1 phase at 50 uM after 24 hrs using propidium iodide staining by FACS; outline: as §4
HepG2 [24] = test: Effect on morphology in human HepG2 cells assessed as low cellular shape change at 100 uM after 24 hrs by FACS; outline: as §1
HepG2 [25] = test: Cell cycle arrest in human HepG2 cells assessed as accumulation at G2M phase at 50 uM after 24 hrs using propidium iodide staining by FACS; outline: as §4
HepG2 [26] = test: Cell cycle arrest in human HepG2 cells assessed as accumulation at subG1 phase at 25 uM after 24 hrs using propidium iodide staining by FACS; outline: as §4
HepG2 [27] = test: Cell cycle arrest in human HepG2 cells assessed as accumulation at S phase at 75 uM after 24 hrs using propidium iodide staining by FACS; outline: as §4
HepG2 [28] = test: Cell cycle arrest in human HepG2 cells assessed as accumulation at subG1 phase at 100 uM after 24 hrs using propidium iodide staining by FACS; outline: as §4

What does the source list for `CCCCCCCCCCCC[C@H](O)[C@@H]1CC[C@@H]([C@@H](O)CCCCCCC(O)CCCCC[C@@H](O)CC2=C[C@H](C)OC2=O)O1` (stereo partly drawn) [ANNOMONTACIN]?
Activity (HepG2 [1]): 40.1%; Flu intensity (HepG2 [2]): 75; Activity (HepG2 [3]): 75.4%; Activity (HepG2 [4]): 7.1%; Flu intensity (HepG2 [5]): 367; Activity (HepG2 [6]): 50.2%; Activity (HepG2 [7]): 6.9%; Activity (HepG2 [8]): 10.4%; Activity (HepG2 [9]): 69.5%; Activity (HepG2 [10]): 39.1%; Flu intensity (HepG2 [11]): 241; Activity (HepG2 [12]): 32.9%; Activity (HepG2 [13]): 54.3%; Activity (HepG2 [14]): 56.7%; Activity (HepG2 [15]): 50.5%; Activity (HepG2 [16]): 37.1%; Activity (HepG2 [17]): 50.7%; Activity (HepG2 [18]): 12.2%; Activity (HepG2 [19]): 9.8%; Activity (HepG2 [20]): 10.8%; Activity (HepG2 [21]): 32.4%; Flu intensity (HepG2 [22]): 213; Activity (HepG2 [23]): 54.6%; Activity (HepG2 [24]): 80.1%; Activity (HepG2 [25]): 8.3%; Activity (HepG2 [26]): 4.4%; Activity (HepG2 [27]): 35.9%; Activity (HepG2 [28]): 58.3%
